This is an account of results in ChEMBL document CHEMBL3351351, “Synthesis and evaluation of sulfonylethyl-containing phosphotriesters of 3'-azido-3'-deoxythymidine as anticancer prodrugs” (Bioorg Med Chem, 2014).

Each structure is given as a SMILES string.

Data set [1] in a line: Half life in 0.1 M phosphate buffer at pH 7.4 at 37 degC by TLC. Format: physicochemical. Put shortly:
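Compound incubated in 0.1 M phosphate buffer pH 7.4 at 37 °C with shaking for varying times. Stopped with 2.0 M acetate buffer (pH 5) and ethanol, then chilled on ice and analysed by TLC. Percent parent left relative to zero-time control plotted against time; t1/2 = ln2/k from decay rate constant; mean ± SD of three independent experiments.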

Data set [2] is described as follows: Half life in human plasma by TLC. Format: ADME, cell-free. An outline of the steps:
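Freshly reconstituted lyophilized human plasma in 0.1 M phosphate buffer pH 7.4 (0.4 mL plasma solution plus 0.1 mL drug solution) incubated at 37 °C. Stopped as for the buffer test, proteins spun out at 3000 × g for 30 min, supernatant run on TLC. Half-life from first-order decay, three independent experiments; the ratio compares it with the buffer half-life.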

In another data set the test system is MCF7. Description: Cytotoxicity against human MCF7 cells after 72 hrs by MTT assay. Conditions: MCF7, 72 h. It is filed as functional, cell-based.
Data set [3] can be described thus: Cytotoxicity against human H460 cells after 72 hrs by MTT assay. It is filed as functional, cell-based. The settings on record: NCI-H460, 72 h.
Data set [4] is described as follows: Cytotoxicity against human KB-3-1 cells after 72 hrs by MTT assay. Format: functional, cell-based. Conditions: KB 3-1, 72 h.
The next data set deals with SW-620. In words: Cytotoxicity against human SW620 cells after 72 hrs by MTT assay. The settings on record: SW-620, 72 h. Format: functional, cell-based.
For data set [5], the system named is 143B. In words: Cytotoxicity against human 143B cells after 72 hrs by MTT assay. Format: functional, cell-based.
Data set [6] concerns 143B. Description: Cytotoxicity against human thymidine kinase-deficient 143B cells after 72 hrs by MTT assay. It is filed as functional, cell-based.
Data set [7] deals with 143B. Description: Ratio of IC50 for human thymidine kinase-deficient 143B cells to IC50 for human 143B cells. It is filed as functional. An outline of the steps: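 143B kept in EMEM with 10% FBS and 1% penicillin/streptomycin; the TK-deficient 143B/TK⁻ line kept in EMEM with 0.015 mg/mL 5-BrdU.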

As for `Cc1cn([C@H]2C[C@H](N=[N+]=[N-])[C@@H](COP(=O)(OCCS(=O)(=O)c3ccccc3)OCCS(=O)(=O)c3ccccc3)O2)c(=O)[nH]c1=O`, the figures for the half-life in [1] and in data set [2] were 0.71 h and 0.23 h, respectively. The IC50 with MCF7 was 16.3 µM; in data set [3] it was 7.59 µM; in [4] it was 11 µM; with SW-620, 43 µM; in the data set on 143B [5], 16.3 µM.
In the case of `Cc1ccc(S(=O)(=O)CCOP(=O)(OCCS(=O)(=O)c2ccc(C)cc2)OC[C@H]2O[C@@H](n3cc(C)c(=O)[nH]c3=O)C[C@@H]2N=[N+]=[N-])cc1`, the half-life in [1] was 1.09 h; in data set [2], 0.4 h. Besides, the IC50 in the data set with MCF7 was 19.6 µM; in [3], 11.3 µM; in data set [4], 14.4 µM; in the data set on SW-620 it was 46.6 µM; in the data set with 143B [5] it was 19.6 µM.
With `COc1ccc(S(=O)(=O)CCOP(=O)(OCCS(=O)(=O)c2ccc(OC)cc2)OC[C@H]2O[C@@H](n3cc(C)c(=O)[nH]c3=O)C[C@@H]2N=[N+]=[N-])cc1`, the figures for the half-life in data set [1] and in data set [2] were 1.44 h and 0.55 h, respectively. In addition, the IC50 was 6.38 µM with MCF7; 1.71 µM in data set [3]; 4.68 µM in [4]; 7.62 µM with SW-620; 5.45 µM in the data set on 143B [5]; 5.16 µM with 143B [6]. Also, in the data set with 143B [7], the “Ratio IC50” value is listed as 0.9.
With `Cc1cn([C@H]2C[C@H](N=[N+]=[N-])[C@@H](COP(=O)(OCCS(=O)(=O)c3ccc(Cl)cc3)OCCS(=O)(=O)c3ccc(Cl)cc3)O2)c(=O)[nH]c1=O`, the half-life in data set [1] was 0.36 h; in data set [2] it was 0.13 h. In addition, the IC50 with MCF7 was found to be 9.46 µM; in data set [3], 4.47 µM; in data set [4], 7.84 µM; in the data set with SW-620, 11.6 µM; with 143B [5], 7.83 µM; in the data set with 143B [6] it was 8.8 µM. Further, in the data set on 143B [7], the “Ratio IC50” value came to 1.1.
In the case of `Cc1cn([C@H]2C[C@H](N=[N+]=[N-])[C@@H](COP(=O)(OCCS(=O)(=O)c3ccc([N+](=O)[O-])cc3)OCCS(=O)(=O)c3ccc([N+](=O)[O-])cc3)O2)c(=O)[nH]c1=O`, the half-life in data set [1] was 0.07 h; in data set [2] it was 0.02 h. Also, the IC50 with MCF7 was 22.9 µM; in data set [3], 15.2 µM; in data set [4], 20.4 µM; with SW-620, 57 µM; with 143B [5], 23.1 µM.
On to `Cc1cn([C@H]2C[C@H](N=[N+]=[N-])[C@@H](COP(=O)(OCC(C)S(=O)(=O)c3ccccc3)OCC(C)S(=O)(=O)c3ccccc3)O2)c(=O)[nH]c1=O` (some centres undefined), for which the half-life in [1] was 13.6 h; in [2], 4.21 h. In addition, the half-maximal inhibitory concentration (IC50) in the data set with MCF7 was 27.6 µM; in data set [3], 23.7 µM; in data set [4] it was 25.2 µM; with SW-620 it was 68.2 µM; in the data set on 143B [5] it was 27.4 µM.
Take `Cc1cn([C@H]2C[C@H](N=[N+]=[N-])[C@@H](COP(=O)(OC(C)CS(=O)(=O)c3ccccc3)OC(C)CS(=O)(=O)c3ccccc3)O2)c(=O)[nH]c1=O` (some centres undefined): the half-life in [1] is 3.56 h; in data set [2], 1.35 h. Also, the half-inhibitory concentration (IC50) with MCF7 worked out at 22.4 µM; in [3] it was 14.6 µM; in data set [4], 18.4 µM; with SW-620 it was 54.8 µM; with 143B [5], 22.5 µM.
In the case of `CCC(CS(=O)(=O)c1ccccc1)OP(=O)(OC[C@H]1O[C@@H](n2cc(C)c(=O)[nH]c2=O)C[C@@H]1N=[N+]=[N-])OC(CC)CS(=O)(=O)c1ccccc1` (some centres undefined), the half-life in data set [1] is 5.42 h; in data set [2], 1.77 h. In addition, the IC50 in the data set on MCF7 was 12.2 µM; in data set [3], 5.13 µM; in data set [4], 8.28 µM; in the data set with SW-620 it was 27.8 µM; with 143B [5], 11.5 µM; in the data set on 143B [6], 13.3 µM. In addition, the “Ratio IC50” value in the data set with 143B [7] is 1.2.
As to `Cc1cn([C@H]2C[C@H](N=[N+]=[N-])[C@@H](COP(=O)(OC(C)C(C)S(=O)(=O)c3ccccc3)OC(C)C(C)S(=O)(=O)c3ccccc3)O2)c(=O)[nH]c1=O` (some centres undefined), the half-life in data set [1] is 279 h; in data set [2] it was 70.1 h. Also, the IC50 in the data set on MCF7 stood at 26.8 µM; in data set [3], 22.2 µM; in data set [4], 24.2 µM; in the data set on SW-620 it was 66.7 µM; in the data set on 143B [5], 26.4 µM.
Consider `Cc1cn([C@H]2C[C@H](N=[N+]=[N-])[C@@H](COP(=O)(OCC(c3ccccc3)S(=O)(=O)c3ccccc3)OCC(c3ccccc3)S(=O)(=O)c3ccccc3)O2)c(=O)[nH]c1=O` (some centres undefined), for which the values for the half-life in data set [1] and in data set [2] were 2.16 h and 0.51 h, respectively. The IC50 was 14.1 µM in the data set on MCF7; 7.13 µM in data set [3]; 9.82 µM in data set [4]; 42.2 µM with SW-620; 14.2 µM with 143B [5]; 19.7 µM with 143B [6]. For the same molecule, the “Ratio IC50” value with 143B [7] amounted to 1.2.
Turning to `Cc1cn([C@H]2C[C@H](N=[N+]=[N-])[C@@H](COP(=O)(OCCS(=O)(=O)c3ccccc3)Oc3ccccc3)O2)c(=O)[nH]c1=O` (some centres undefined), the half-life in data set [1] is 1.22 h; in data set [2], 0.45 h. Moreover, the half-inhibitory concentration (IC50) in the data set with MCF7 worked out at 25.3 µM; in [3], 18.2 µM; in [4], 21.7 µM; with SW-620 it was 62.1 µM; with 143B [5], 25.4 µM.
As to `Cc1ccc(OP(=O)(OCCS(=O)(=O)c2ccccc2)OC[C@H]2O[C@@H](n3cc(C)c(=O)[nH]c3=O)C[C@@H]2N=[N+]=[N-])cc1` (some centres undefined), the half-life was 1.32 h in data set [1] and 0.6 h in data set [2]. Also, the concentration for half-maximal inhibition (IC50) with MCF7 was determined as 28.2 µM; in data set [3], 24.7 µM; in data set [4], 27.1 µM; in the data set with SW-620, 71.7 µM; in the data set with 143B [5] it was 28.3 µM.
`COc1ccc(OP(=O)(OCCS(=O)(=O)c2ccccc2)OC[C@H]2O[C@@H](n3cc(C)c(=O)[nH]c3=O)C[C@@H]2N=[N+]=[N-])cc1` (some centres undefined): the half-life was 1.53 h in data set [1] and 0.6 h in data set [2]. The concentration for half-maximal inhibition (IC50) with MCF7 amounted to 20.4 µM; in data set [3] it was 12.3 µM; in data set [4], 15.2 µM; in the data set on SW-620, 47.3 µM; in the data set with 143B [5], 20.2 µM; in the data set on 143B [6], 25.3 µM. Also, the “Ratio IC50” value with 143B [7] is 1.3.
Regarding `Cc1cn([C@H]2C[C@H](N=[N+]=[N-])[C@@H](COP(=O)(OCCS(=O)(=O)c3ccccc3)Oc3ccc(F)cc3)O2)c(=O)[nH]c1=O` (some centres undefined), the figures for the half-life in [1] and in data set [2] were 1.08 h and 0.37 h, respectively. The half-maximal inhibitory concentration (IC50) worked out at 26.2 µM in the data set on MCF7; 20.8 µM in data set [3]; 23.3 µM in data set [4]; 64.5 µM in the data set with SW-620; 26.6 µM in the data set on 143B [5].
Regarding `Cc1cn([C@H]2C[C@H](N=[N+]=[N-])[C@@H](COP(=O)(OCCS(=O)(=O)c3ccccc3)Oc3ccc(Cl)cc3)O2)c(=O)[nH]c1=O` (some centres undefined), the half-life in data set [1] was 0.79 h; in [2], 0.35 h. Besides, the IC50 stood at 25 µM in the data set on MCF7; 17.9 µM in data set [3]; 21.4 µM in [4]; 61.3 µM in the data set with SW-620; 24.4 µM in the data set on 143B [5].
On to `Cc1ccc(OP(=O)(OCCSc2ccccc2)OC[C@H]2O[C@@H](n3cc(C)c(=O)[nH]c3=O)C[C@@H]2N=[N+]=[N-])cc1` (some centres undefined), for which the figures for the half-life in data set [1] and in data set [2] were 12 h and 20 h, respectively.
Regarding `Cc1cn([C@H]2C[C@H](N=[N+]=[N-])[C@@H](CO)O2)c(=O)[nH]c1=O` [ZIDOVUDINE], the IC50 was 13.7 µM in the data set with MCF7; 6.81 µM in data set [3]; 9.17 µM in data set [4]; 39.1 µM with SW-620; 12.2 µM in the data set with 143B [5]; 148 µM in the data set with 143B [6]. The “Ratio IC50” value with 143B [7] stood at 12.1.
